Test results as given in ChEMBL document CHEMBL4004831, “Naphthalene diimide-polyamine hybrids as antiproliferative agents: Focus on the architecture of the polyamine chains” (Eur J Med Chem, 2017).
Values after ≈ are worked out from the molar mass of the structure shown.

Tests used:
[1] = Stabilization of 5'Dabcyl/3'FAM labeled duplex DNA (unknown origin) assessed as increase in melting temperature at 2.5 uM pretreated for 5 mins at 30 degreeC followed by 5 mins incubation at 95 degreeC by fluorescence assay
Summary of the method: (§1)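 FRET melting in LiP buffer (10 mM LiOH, 50 mM KCl, pH 7.0 with H3PO4), ex 488 nm, em 520 nm. Samples were held 5 min at 30 °C, heated at 1 °C/min to 95 °C, held 5 min, then re-annealed. Tm came from first derivatives; ΔTm = shift with ligand at 2.5; at least three runs.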

Homo sapiens = species on record: Homo sapiens; assay: Stabilization of 5'Dabcyl/3'FAM labeled human telomeric sequence G-quadruplex DNA assessed as increase in melting temperature at 2.5 uM pretreated for 5 mins at 30 degreeC followed by 5 mins incubation at 95 degreeC by fluorescence assay; summary of the method: as §1
[2] = biological target: DNA topoisomerase 2-alpha (Homo sapiens, UniProt P11388); assay: Inhibition of human topoisomerase-2alpha-mediated relaxation of supercoiled pBR322 DNA after 1 hr by ethidium bromide staining based agarose gel electrophoresis
DNA topoisomerase 2-alpha, sequence (P11388 whole entry): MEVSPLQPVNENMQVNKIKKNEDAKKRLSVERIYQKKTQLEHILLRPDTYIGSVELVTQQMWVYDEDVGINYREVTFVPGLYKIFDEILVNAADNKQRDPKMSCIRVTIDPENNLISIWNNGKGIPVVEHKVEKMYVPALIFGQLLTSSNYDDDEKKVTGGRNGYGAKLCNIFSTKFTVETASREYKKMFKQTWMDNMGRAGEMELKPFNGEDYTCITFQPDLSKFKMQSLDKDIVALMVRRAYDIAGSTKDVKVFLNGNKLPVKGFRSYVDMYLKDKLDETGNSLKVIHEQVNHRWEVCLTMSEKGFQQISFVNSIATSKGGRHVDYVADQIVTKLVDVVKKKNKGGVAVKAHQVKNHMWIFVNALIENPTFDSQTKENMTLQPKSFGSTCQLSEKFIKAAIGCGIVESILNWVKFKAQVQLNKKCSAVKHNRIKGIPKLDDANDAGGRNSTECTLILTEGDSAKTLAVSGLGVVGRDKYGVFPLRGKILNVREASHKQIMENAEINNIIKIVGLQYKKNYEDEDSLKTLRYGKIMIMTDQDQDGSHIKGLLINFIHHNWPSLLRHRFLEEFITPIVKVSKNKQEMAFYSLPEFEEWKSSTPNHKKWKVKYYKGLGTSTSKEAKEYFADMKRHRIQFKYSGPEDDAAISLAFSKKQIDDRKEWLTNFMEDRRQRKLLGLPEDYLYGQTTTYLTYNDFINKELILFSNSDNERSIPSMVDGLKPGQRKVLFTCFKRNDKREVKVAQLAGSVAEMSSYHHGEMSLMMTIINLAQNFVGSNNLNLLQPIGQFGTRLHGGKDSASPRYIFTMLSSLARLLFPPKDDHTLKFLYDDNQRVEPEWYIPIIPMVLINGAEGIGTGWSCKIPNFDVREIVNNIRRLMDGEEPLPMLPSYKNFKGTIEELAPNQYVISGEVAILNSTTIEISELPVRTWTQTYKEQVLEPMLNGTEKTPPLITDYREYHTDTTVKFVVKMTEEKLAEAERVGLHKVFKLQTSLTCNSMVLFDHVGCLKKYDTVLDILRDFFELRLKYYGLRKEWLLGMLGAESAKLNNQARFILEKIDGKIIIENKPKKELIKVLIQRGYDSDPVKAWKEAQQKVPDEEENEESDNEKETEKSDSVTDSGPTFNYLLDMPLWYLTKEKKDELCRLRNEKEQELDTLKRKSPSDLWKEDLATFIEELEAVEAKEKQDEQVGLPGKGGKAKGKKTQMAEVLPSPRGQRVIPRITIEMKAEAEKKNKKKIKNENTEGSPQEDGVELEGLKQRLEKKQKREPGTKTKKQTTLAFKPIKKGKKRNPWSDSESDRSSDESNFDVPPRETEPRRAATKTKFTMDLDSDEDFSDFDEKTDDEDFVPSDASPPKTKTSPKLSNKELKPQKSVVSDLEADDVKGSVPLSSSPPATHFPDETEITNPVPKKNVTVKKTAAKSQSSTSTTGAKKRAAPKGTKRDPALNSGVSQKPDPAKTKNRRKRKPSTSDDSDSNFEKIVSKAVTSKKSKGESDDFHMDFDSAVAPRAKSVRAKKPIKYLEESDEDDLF
Summary of the method: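 Supercoiled pBR322 was incubated with compound (0.5–100) and 1 U human topoisomerase IIα in enzyme buffer for 1 h at 37 °C. Reactions were stopped with Tris/EDTA/NaCl loading buffer (pH 8.0) and run on 1% agarose in TAE with 0.1% SDS (4.9 V/cm, 90 min), then stained with ethidium bromide. IC50 is the concentration reducing relaxation activity by 50%.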

Thermus aquaticus = assay: Inhibition of Thermus aquaticus DNA polymerase-mediated amplification of fragment of pBR322 by PCR
Summary of the method: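 PCR amplification of a pBR322 fragment by Taq polymerase with increasing compound (0.25–40) for 25 cycles: 94 °C, 58 °C and 72 °C, 30 s each. Products were run on 2% agarose in 0.5X TBE (4.2 V/cm, 1.5 h) and stained with ethidium bromide. IC50 is the concentration halving activity; MIC is the lowest concentration that suppresses activity.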

ΔTm [1] [°C] | ΔTm (Homo sapiens) [°C] | IC50 [2] [µM] | MIC (Thermus aquaticus) [µM] | SMILES
12.2 | 16.3 |  |  | COc1ccccc1CNCCCN1C(=O)c2ccc3c4c(ccc(c24)C1=O)C(=O)N(CCCNCCCNCCCN)C3=O
8.4 | 20.5 | 6 | 10 (≈ 6.21 µg/mL) | COc1ccccc1CNCCCN1C(=O)c2ccc3c4c(ccc(c24)C1=O)C(=O)N(CCCNCc1ccccc1OC)C3=O
12.6 | 13.1 |  |  | COc1ccc(CNCCCN2C(=O)c3ccc4c5c(ccc(c35)C2=O)C(=O)N(CCCNCCCCNCCCN)C4=O)c(OC)c1OC
